Experimental data published in publication PMC6753935 (Journal of Clinical and Translational Science, 2019).
Where two headings read alike, the source gives them in different places.

Columns and labels:
[1] = tested on: platelets in platelet-rich plasma (PRP); experiment: ADP-induced platelet aggregation in PRP from NHPs dosed with RUC-4 IM; format: in vivo, cynomolgus monkey (Macaca fascicularis)
Summary of the method: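 Six adult male monkeys (3.6–4.8 y; two per dose) got a single unsedated IM injection (0.064 ml/kg) at 1, 1.93 or 3.86 mg/kg. Citrated blood was drawn pre-dose and at 30, 120 and 270 min, plus ~27 h at the top dose. PRP was adjusted to 3 × 10^5/μl with PPP. Light-transmission aggregation at 37°C with stirring, 5 µM ADP. Percent inhibition of the initial slope versus untreated sample.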

[2] = molecular target: αIIbβ3 (Homo sapiens, UniProt P05106+P08514); format: cell-based; settings: five donors, p < 0.0001
Chain of αIIbβ3 (P08514 32-887 limits assumed): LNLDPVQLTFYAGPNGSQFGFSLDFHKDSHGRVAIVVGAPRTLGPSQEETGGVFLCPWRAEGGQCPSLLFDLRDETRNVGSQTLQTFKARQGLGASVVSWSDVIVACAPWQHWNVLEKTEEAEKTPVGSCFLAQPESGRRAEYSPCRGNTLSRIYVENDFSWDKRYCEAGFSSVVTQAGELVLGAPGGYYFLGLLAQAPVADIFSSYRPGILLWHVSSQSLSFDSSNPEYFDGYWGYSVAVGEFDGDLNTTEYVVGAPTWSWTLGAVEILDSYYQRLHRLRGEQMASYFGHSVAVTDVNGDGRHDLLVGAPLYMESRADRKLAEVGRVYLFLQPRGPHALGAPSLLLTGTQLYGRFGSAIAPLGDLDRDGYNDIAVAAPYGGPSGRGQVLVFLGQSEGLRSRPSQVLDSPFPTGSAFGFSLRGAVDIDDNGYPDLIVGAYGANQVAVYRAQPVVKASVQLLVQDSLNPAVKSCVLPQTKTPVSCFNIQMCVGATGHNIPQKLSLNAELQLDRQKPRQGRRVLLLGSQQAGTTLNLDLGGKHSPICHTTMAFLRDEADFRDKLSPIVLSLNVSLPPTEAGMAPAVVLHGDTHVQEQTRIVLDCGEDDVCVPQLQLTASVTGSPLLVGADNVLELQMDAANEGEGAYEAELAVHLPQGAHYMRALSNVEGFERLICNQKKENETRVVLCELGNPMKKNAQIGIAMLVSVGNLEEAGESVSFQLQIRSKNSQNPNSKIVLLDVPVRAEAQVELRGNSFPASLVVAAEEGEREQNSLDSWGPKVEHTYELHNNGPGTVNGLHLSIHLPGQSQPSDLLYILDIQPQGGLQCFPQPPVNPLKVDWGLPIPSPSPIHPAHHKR
Chain of αIIbβ3 (P08514 891-1039 partner limits assumed): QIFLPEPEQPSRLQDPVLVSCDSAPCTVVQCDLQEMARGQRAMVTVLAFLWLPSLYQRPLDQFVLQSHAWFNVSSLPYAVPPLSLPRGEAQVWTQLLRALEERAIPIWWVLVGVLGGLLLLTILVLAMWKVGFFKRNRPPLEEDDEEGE
Chain of αIIbβ3 (P05106 27-788): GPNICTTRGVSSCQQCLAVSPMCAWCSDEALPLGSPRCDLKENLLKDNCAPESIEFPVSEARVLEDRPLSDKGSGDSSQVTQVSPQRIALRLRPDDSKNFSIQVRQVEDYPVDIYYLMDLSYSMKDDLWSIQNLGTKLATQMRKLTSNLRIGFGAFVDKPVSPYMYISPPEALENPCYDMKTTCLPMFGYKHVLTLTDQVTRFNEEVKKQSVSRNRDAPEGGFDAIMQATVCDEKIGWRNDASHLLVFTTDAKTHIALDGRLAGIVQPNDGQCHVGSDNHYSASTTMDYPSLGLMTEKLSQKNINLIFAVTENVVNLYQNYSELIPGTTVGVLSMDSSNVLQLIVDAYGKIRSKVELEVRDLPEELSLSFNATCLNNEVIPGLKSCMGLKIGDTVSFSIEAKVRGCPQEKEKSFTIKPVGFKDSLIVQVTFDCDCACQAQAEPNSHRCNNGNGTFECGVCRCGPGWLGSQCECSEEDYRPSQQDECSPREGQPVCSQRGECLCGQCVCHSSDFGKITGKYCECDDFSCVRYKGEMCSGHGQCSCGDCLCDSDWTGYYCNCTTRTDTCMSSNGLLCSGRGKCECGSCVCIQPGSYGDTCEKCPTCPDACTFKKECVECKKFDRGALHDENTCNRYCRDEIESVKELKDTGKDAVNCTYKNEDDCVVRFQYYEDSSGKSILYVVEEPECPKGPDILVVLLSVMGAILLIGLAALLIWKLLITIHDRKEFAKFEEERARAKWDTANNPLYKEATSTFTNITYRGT

[3] = Clinical pathology: complete blood counts; format: in vivo, cynomolgus monkey (Macaca fascicularis); settings: arms 1, 2 and 5
Summary of the method: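 Same six male monkeys, dosed IM, IV or SC across five arms. EDTA blood for complete counts was drawn pre-dose and at 30, 120 and 270 min post-dose in arms 1–2. Sampling was pre-dose and 15 min in arm 3, 45 min in arm 4, and 120 min in arm 5. Hematocrit and platelet count were recorded.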

[4] = Pharmacokinetics: RUC-4 whole blood concentrations after IM, SC; format: in vivo, cynomolgus monkey (Macaca fascicularis); settings: for Bioavailability: compared to IV
Summary of the method: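 Six male monkeys (two per dose: 1, 1.93, 3.86 mg/kg) received single IV, IM or SC injections (0.064 ml/kg; SC into the abdomen). Repeat arms spanned ~6 months with washout. Blood was sampled pre-dose and at 5–270 min, plus 1 min post-IV. Whole-blood levels measured by LC-MS/MS (HILIC; quadratic curve 5–5000 ng/ml). Non-compartmental analysis; bioavailability relative to IV.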

[5] = tested on: platelets in platelet-rich plasma (PRP); experiment: Light transmission platelet aggregation, RUC-4 IC50 in NHP PRP; format: cell-based, cynomolgus monkey (Macaca fascicularis); settings: read-out: RUC-4 IC50 for platelet aggregation in NHP, mean ± SD; 5 µM ADP, citrated PRP, initial slope, 4 animals
[6] = tested on: human platelets in platelet-rich plasma (PRP); experiment: In vitro platelet aggregation in PRP of healthy human volunteers; format: cell-based
Summary of the method: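 Healthy donors' venous blood was anticoagulated with citrate (0.38% final), PPACK (0.1 or 0.3 mM final) or heparin (15.8 USP U/ml). PRP was spun at 650 × g for 4 min at room temperature. Aspirin 0.83 mM final for 10 min, then test compound (0.01–3 µM final) for 20 min. Aggregation induced by arachidonic acid 1.5 mM or ADP 5 µM. IC50 from initial-slope inhibition by Hill-equation fit.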

NCC(=O)Nc1cncc(-c2nn3c(=O)cc(N4CCNCC4)nc3s2)c1 [RUC-4]
Clinical observations (IM, similar at all doses, all animals): some minor bruising and red, raised areas limited to site of injection (thigh) or venipuncture
Clinical observations (IV 1.93 mg/kg, one animal in arm 2): minor nose and gingival bleeding
Clinical observations (IV 3.86 mg/kg, one animal in arm 2 and both animals in arm 3): vomited immediately after the IV injection
Clinical findings (SC, resolved by ~24 hours post-dose): red discoloration of the skin at the venipuncture and administration sites and bruising at sites of injection and inguinal areas
Tolerability (all doses, IM, IV, SC): well tolerated
Average inhibition of the initial slope of platelet aggregation in the two animals tested ([1]; IM 1.00 mg/kg, 30 minutes): b (Values of whole blood RUC-4 levels corresponding to an average of >80% inhibition of the initial slope of platelet aggregation in the two animals tested.)
Average inhibition of the initial slope of platelet aggregation in the two animals tested ([1]; IM 1.00 mg/kg, 120 minutes): c (Values of whole blood RUC-4 levels corresponding to an average of 0%–80% inhibition of the initial slope of platelet aggregation in the two animals tested.)
Average inhibition of the initial slope of platelet aggregation in the two animals tested ([1]; IM 1.00 mg/kg, 270 minutes): c (Values of whole blood RUC-4 levels corresponding to an average of 0%–80% inhibition of the initial slope of platelet aggregation in the two animals tested.)
Average inhibition of the initial slope of platelet aggregation in the two animals tested ([1]; IM 1.93 mg/kg, 30 minutes): b (Values of whole blood RUC-4 levels corresponding to an average of >80% inhibition of the initial slope of platelet aggregation in the two animals tested.)
Average inhibition of the initial slope of platelet aggregation in the two animals tested ([1]; IM 1.93 mg/kg, 120 minutes): b (Values of whole blood RUC-4 levels corresponding to an average of >80% inhibition of the initial slope of platelet aggregation in the two animals tested.)
Average inhibition of the initial slope of platelet aggregation in the two animals tested ([1]; IM 1.93 mg/kg, 270 minutes): c (Values of whole blood RUC-4 levels corresponding to an average of 0%–80% inhibition of the initial slope of platelet aggregation in the two animals tested.)
Average inhibition of the initial slope of platelet aggregation in the two animals tested ([1]; IM 3.86 mg/kg, 30 minutes): b (Values of whole blood RUC-4 levels corresponding to an average of >80% inhibition of the initial slope of platelet aggregation in the two animals tested.)
Average inhibition of the initial slope of platelet aggregation in the two animals tested ([1]; IM 3.86 mg/kg, 120 minutes): b (Values of whole blood RUC-4 levels corresponding to an average of >80% inhibition of the initial slope of platelet aggregation in the two animals tested.)
Average inhibition of the initial slope of platelet aggregation in the two animals tested ([1]; IM 3.86 mg/kg, 270 minutes): c (Values of whole blood RUC-4 levels corresponding to an average of 0%–80% inhibition of the initial slope of platelet aggregation in the two animals tested.)
Inhibition of the initial slope of aggregation in response to ADP ([1]; IM, all samples with whole blood RUC-4 concentration ≥ ~8 nM): > 80%
Inhibition of the initial slope of ADP-induced aggregation ([1]; IM, all three doses (1.0, 1.93, 3.86 mg/kg), 30 minutes post-dosing): > 80%
Average correlation between inhibition of platelet aggregation and inhibition of PAC-1 binding [2]: 0.96
Reductions in hematocrit, assessment [3]: considered consistent with the blood drawing from the animals
Platelet counts, trend ([3]; possible exception animal 4 at 1.93 mg/kg IM): did not demonstrate obvious drug-related trends by dose or time after administration
Time to peak level ([4]; 1.0 mg/kg SC): 15 min
Time to peak blood levels ([4]; IM): ≤ 5 min
T1/2 ([4]; IM 1.00 mg/kg): 16.8 min
Whole blood level ([4]; IM 1.00 mg/kg, 5 minutes): 3.415 µM
Whole blood level ([4]; IM 1.00 mg/kg, 15 minutes): 2.118 µM
Whole blood level ([4]; IM 1.00 mg/kg, 30 minutes): 0.164 µM
Whole blood level ([4]; IM 1.00 mg/kg, 45 minutes): 0.236 µM
Whole blood level ([4]; IM 1.00 mg/kg, 120 minutes): < 0.008 µM
Whole blood level ([4]; IM 1.00 mg/kg, 270 minutes): < 0.007 µM
Bioavailability ([4]; IM 1.00 mg/kg): 1.2
T1/2 ([4]; IM 1.93 mg/kg): 16.8 min
Whole blood level ([4]; IM 1.93 mg/kg, 5 minutes): 3.796 µM
Whole blood level ([4]; IM 1.93 mg/kg, 15 minutes): 3.692 µM
Whole blood level ([4]; IM 1.93 mg/kg, 30 minutes): 0.297 µM
Whole blood level ([4]; IM 1.93 mg/kg, 45 minutes): 0.333 µM
Whole blood level ([4]; IM 1.93 mg/kg, 120 minutes): 0.008 µM
Whole blood level ([4]; IM 1.93 mg/kg, 270 minutes): < 0.007 µM
Bioavailability ([4]; IM 1.93 mg/kg): 0.80
T1/2 ([4]; IM 3.86 mg/kg): 31.8 min
Whole blood level ([4]; IM 3.86 mg/kg, 5 minutes): 16.009 µM
Whole blood level ([4]; IM 3.86 mg/kg, 15 minutes): 8.783 µM
Whole blood level ([4]; IM 3.86 mg/kg, 30 minutes): 0.837 µM
Whole blood level ([4]; IM 3.86 mg/kg, 45 minutes): 0.952 µM
Whole blood level ([4]; IM 3.86 mg/kg, 120 minutes): 0.016 µM
Whole blood level ([4]; IM 3.86 mg/kg, 270 minutes): < 0.007 µM
Bioavailability ([4]; IM 3.86 mg/kg): 0.88
Time to peak levels ([4]; IM and SC, all doses except 1.0 mg/kg SC): ≤ 5 min
Time to peak blood levels ([4]; SC): ≤ 5 min
T1/2 ([4]; SC 1.00 mg/kg): 33.6 min
Whole blood level ([4]; SC 1.00 mg/kg, 5 minutes): 0.746 µM
Whole blood level ([4]; SC 1.00 mg/kg, 15 minutes): 0.819 µM
Whole blood level ([4]; SC 1.00 mg/kg, 30 minutes): 0.497 µM
Whole blood level ([4]; SC 1.00 mg/kg, 45 minutes): 0.241 µM
Whole blood level ([4]; SC 1.00 mg/kg, 120 minutes): 0.077 µM
Bioavailability ([4]; SC 1.00 mg/kg): 0.55
T1/2 ([4]; SC 1.93 mg/kg): 24.6 min
Whole blood level ([4]; SC 1.93 mg/kg, 5 minutes): 3.445 µM
Whole blood level ([4]; SC 1.93 mg/kg, 15 minutes): 3.056 µM
Whole blood level ([4]; SC 1.93 mg/kg, 30 minutes): 1.295 µM
Whole blood level ([4]; SC 1.93 mg/kg, 45 minutes): 0.551 µM
Whole blood level ([4]; SC 1.93 mg/kg, 120 minutes): 0.104 µM
Bioavailability ([4]; SC 1.93 mg/kg): 0.78
T1/2 ([4]; SC 3.86 mg/kg): 23.4 min
Whole blood level ([4]; SC 3.86 mg/kg, 5 minutes): 6.036 µM
Whole blood level ([4]; SC 3.86 mg/kg, 15 minutes): 5.310 µM
Whole blood level ([4]; SC 3.86 mg/kg, 30 minutes): 3.523 µM
Whole blood level ([4]; SC 3.86 mg/kg, 45 minutes): 1.098 µM
Whole blood level ([4]; SC 3.86 mg/kg, 120 minutes): 0.225 µM
Bioavailability ([4]; SC 3.86 mg/kg): 0.60
IC50 [5]: 807 ± 231 nM
Difference in RUC-4 IC50, citrate versus heparin and PPACK ([6]; lower IC50 in PRP from citrate-anticoagulated blood): approximately twofold
IC50 ([6]; read-out: RUC-4 IC50, 20 µM TRAP, blood anticoagulated with PPACK (0.3 mM), n = 4): 122 ± 17 nM
IC50 ([6]; read-out: RUC-4 IC50, 20 µM TRAP, blood anticoagulated with heparin (15.8 U/ml), n = 4): 111 ± 7 nM
IC50 ([6]; read-out: RUC-4 IC50, 20 µM TRAP, blood anticoagulated with sodium citrate (0.38%), n = 4): 66 ± 25 nM
IC50 ([6]; read-out: RUC-4 IC50, ADP 20 µM, blood anticoagulated with PPACK (0.1 mM), n = 5): 102 ± 22 nM
IC50 ([6]; read-out: RUC-4 IC50, ADP 20 µM, blood anticoagulated with sodium citrate (0.38%), n = 5): 54 ± 13 nM
IC50 ([6]; read-out: RUC-4 IC50, ADP (5 µM), aspirin (0.83 mM), mean of 5 patients): 37 nM
IC50 ([6]; read-out: RUC-4 IC50, ADP (5 µM), aspirin (0.83 mM), patient 1): 41 nM
IC50 ([6]; read-out: RUC-4 IC50, ADP (5 µM), aspirin (0.83 mM), patient 2): 33 nM
IC50 ([6]; read-out: RUC-4 IC50, ADP (5 µM), aspirin (0.83 mM), patient 3): 32 nM
IC50 ([6]; read-out: RUC-4 IC50, ADP (5 µM), aspirin (0.83 mM), patient 4): 43 nM
IC50 ([6]; read-out: RUC-4 IC50, ADP (5 µM), aspirin (0.83 mM), patient 5): 37 nM
IC50 ([6]; read-out: RUC-4 IC50, ADP (5 µM), vehicle, mean of 5 patients): 40 nM
IC50 ([6]; read-out: RUC-4 IC50, ADP (5 µM), vehicle, patient 1): 52 nM
IC50 ([6]; read-out: RUC-4 IC50, ADP (5 µM), vehicle, patient 2): 38 nM
IC50 ([6]; read-out: RUC-4 IC50, ADP (5 µM), vehicle, patient 3): 34 nM
IC50 ([6]; read-out: RUC-4 IC50, ADP (5 µM), vehicle, patient 4): 47 nM
IC50 ([6]; read-out: RUC-4 IC50, ADP (5 µM), vehicle, patient 5): 31 nM
IC50 ([6]; read-out: RUC-4 IC50, arachidonic acid (1.5 mM), vehicle, mean of 5 patients): 61 nM
IC50 ([6]; read-out: RUC-4 IC50, arachidonic acid (1.5 mM), vehicle, patient 1): 67 nM
IC50 ([6]; read-out: RUC-4 IC50, arachidonic acid (1.5 mM), vehicle, patient 2): 52 nM
IC50 ([6]; read-out: RUC-4 IC50, arachidonic acid (1.5 mM), vehicle, patient 3): 41 nM
IC50 ([6]; read-out: RUC-4 IC50, arachidonic acid (1.5 mM), vehicle, patient 4): 72 nM
IC50 ([6]; read-out: RUC-4 IC50, arachidonic acid (1.5 mM), vehicle, patient 5): 71 nM
IC50 ([6]; read-out: RUC-4 IC50 for ADP-induced aggregation, ADP 5 µM, aspirin-treated platelets (0.83 mM), citrated PRP): 37 ± 5 nM
